Reference: ChEMBL document CHEMBL2157865, “Novel 3-substituted-1-aryl-5-phenyl-6-anilinopyrazolo[3,4-d]pyrimidin-4-ones: docking, synthesis and pharmacological evaluation as a potential anti-inflammatory agents” (Bioorg Med Chem Lett, 2012)

What was measured:
[1] = tested on: Rattus norvegicus; assay: Antiinflammatory activity in Wistar albino rat assessed as inhibition of carrageenan-induced paw edema at 25 mg/kg, po after 3 hrs (reference value: 1.08 +/- 0.41%); type: functional
[2] = tested on: Rattus norvegicus; assay: Antiinflammatory activity in Wistar albino rat assessed as inhibition of carrageenan-induced paw edema at 25 mg/kg, po after 1 hr (reference value: 0.85 +/- 0.01%); type: functional
[3] = tested on: Rattus norvegicus; assay: Antiinflammatory activity in Wistar albino rat assessed as inhibition of carrageenan-induced paw edema at 25 mg/kg, po after 2 hrs (reference value: 1.11 +/- 0.02%); type: functional
[4] = tested on: Rattus norvegicus; assay: Toxicity in Wistar albino rat assessed as ulcer index at 75 mg/kg/day, po administered for 4 days measured after 12 hrs fasting post-last dose; type: organism-based; parameters: route oral; settings: in vivo
Method in brief: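 Male Wistar albino rats, 170–200 g, six per group, with control and standard groups. Compounds suspended in 1% w/v Tween 80 in water and dosed orally at 75 mg/kg/day on all 4 days. Rats fasted 12 h after last dose, then decapitated. Stomach opened along greater curvature and washed with distilled water and Krebs solution. Gastric lesions counted and ulcer index calculated per Szelenyi and Thiemer.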

Row | Compound | inhibition in vivo at 25 mg/kg [1] [%] | inhibition in vivo at 25 mg/kg [2] [%] | inhibition in vivo at 25 mg/kg [3] [%] | UI [4]
1 | NS(=O)(=O)c1ccc(-n2nc(Nc3ccc([N+](=O)[O-])cc3)c3c(=O)n(-c4ccccc4)c(Nc4ccccc4)nc32)cc1 | 39.1 | 67 | 55.3 | –
2 | O=c1c2c(Nc3ccc(Cl)cc3)nn(-c3ccccc3)c2nc(Nc2ccccc2)n1-c1ccccc1 | 28.6 | 47.5 | 44 | –
3 | CSc1nn(-c2ccc(S(N)(=O)=O)cc2)c2nc(Nc3ccccc3)n(-c3ccccc3)c(=O)c12 | 35.2 | 68.8 | 54.1 | 7.83
4 | O=c1c2c(Nc3ccccc3)nn(-c3ccccc3)c2nc(Nc2ccccc2)n1-c1ccccc1 | 17.1 | 48.1 | 43.4 | –
5 | Cc1ccc(-c2cc(C(F)(F)F)nn2-c2ccc(S(N)(=O)=O)cc2)cc1 [CELECOXIB] | 39.6 | 78.1 | 58.6 | 9.58
6 | NS(=O)(=O)c1ccc(-n2nc(Nc3ccc(Cl)cc3)c3c(=O)n(-c4ccccc4)c(Nc4ccccc4)nc32)cc1 | 38.3 | 69.8 | 56.3 | –
7 | NS(=O)(=O)c1ccc(-n2nc(Nc3ccccc3)c3c(=O)n(-c4ccccc4)c(Nc4ccccc4)nc32)cc1 | 39.6 | 60.2 | 54.8 | –
8 | O=c1c2c(Nc3ccccc3)nn(-c3ccc([N+](=O)[O-])cc3)c2nc(Nc2ccccc2)n1-c1ccccc1 | 14.1 | 43.9 | 40.8 | –
9 | Cc1ccc(Nc2nn(-c3ccc([N+](=O)[O-])cc3)c3nc(Nc4ccccc4)n(-c4ccccc4)c(=O)c23)cc1 | 30.2 | 46.6 | 39.8 | 16.72
10 | Cc1ccc(Nc2nn(-c3ccc(S(N)(=O)=O)cc3)c3nc(Nc4ccccc4)n(-c4ccccc4)c(=O)c23)cc1 | 43.7 | 77 | 63.4 | 9.5
11 | O=C([O-])Cc1ccccc1Nc1c(Cl)cccc1Cl.[Na+] [DICLOFENAC SODIUM] | 42.8 | 75.8 | 57.2 | 39.17
12 | O=c1c2c(Nc3ccc(Cl)cc3)nn(-c3ccc([N+](=O)[O-])cc3)c2nc(Nc2ccccc2)n1-c1ccccc1 | 20.6 | 39.6 | 39 | –
13 | CSc1nn(-c2ccc([N+](=O)[O-])cc2)c2nc(Nc3ccccc3)n(-c3ccccc3)c(=O)c12 | 26.6 | 42.1 | 37.7 | 7.5
14 | CSc1nn(-c2ccccc2)c2nc(Nc3ccccc3)n(-c3ccccc3)c(=O)c12 | 25.4 | 46.1 | 36.6 | 4.66
15 | O=c1c2c(Nc3ccc([N+](=O)[O-])cc3)nn(-c3ccc([N+](=O)[O-])cc3)c2nc(Nc2ccccc2)n1-c1ccccc1 | 16.8 | 23.9 | 19.4 | –
16 | O=c1c2c(Nc3ccc([N+](=O)[O-])cc3)nn(-c3ccccc3)c2nc(Nc2ccccc2)n1-c1ccccc1 | 15.1 | 29.4 | 29 | –
17 | Cc1ccc(Nc2nn(-c3ccccc3)c3nc(Nc4ccccc4)n(-c4ccccc4)c(=O)c23)cc1 | 32.9 | 55.7 | 53.4 | 3.2
